Assay results taken from ChEMBL document CHEMBL1132623, “Structure-based design, synthesis, and biological evaluation of irreversible human rhinovirus 3C protease inhibitors. 4. Incorporation of P1 lactam moieties as L-glutamine replacements” (J Med Chem, 1999).

Legend:
[1] = molecular target: T1, Human rhinovirus A protease (Human rhinovirus sp.) (UniProt Q4U254); assay: Irreversible inhibition of human rhinovirus 3C protease
T1 sequence (whole entry): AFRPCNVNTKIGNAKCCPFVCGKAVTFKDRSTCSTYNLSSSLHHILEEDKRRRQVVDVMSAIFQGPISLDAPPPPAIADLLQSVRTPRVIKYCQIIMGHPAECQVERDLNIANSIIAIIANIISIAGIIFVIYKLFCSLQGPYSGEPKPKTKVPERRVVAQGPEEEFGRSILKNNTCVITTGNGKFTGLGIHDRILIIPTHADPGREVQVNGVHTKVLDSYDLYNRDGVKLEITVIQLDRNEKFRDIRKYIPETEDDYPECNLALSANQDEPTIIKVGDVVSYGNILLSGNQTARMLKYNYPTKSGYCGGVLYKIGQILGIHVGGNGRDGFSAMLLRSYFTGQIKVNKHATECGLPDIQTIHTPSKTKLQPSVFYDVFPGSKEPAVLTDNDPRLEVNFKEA

[2] = The 50% cytotoxic concentration was calculated as the concentration of the drug that decreased the percentage of formazan produced in drug-treated,uninfected cells to 50% of that produced in drug free uninfected cells on serotype 14.; format: functional
[3] = molecular target: Cathepsin B (Homo sapiens) (UniProt P07858); assay: Inhibition of cathepsin B by the compound was measured as % activity of thrombin remaining after 10-15 min at 10 uM
In short: (§1)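 Purified proteases: human liver cathepsin B, porcine erythrocyte calpain I, human neutrophil elastase, bovine chymotrypsin, human thrombin and bovine trypsin. Each enzyme was incubated with inhibitor for 10-15 min, at 10 µM or at 2 µM where specified. Residual enzyme activity is reported as % remaining.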

[4] = molecular target: T2, Calpain-1 catalytic subunit (Homo sapiens) (UniProt P07384); assay: % activity against calpain 1 remaining after 10-15 min at 10 uM; conditions: Sus scrofa; in short: as §1
T2 sequence (whole entry): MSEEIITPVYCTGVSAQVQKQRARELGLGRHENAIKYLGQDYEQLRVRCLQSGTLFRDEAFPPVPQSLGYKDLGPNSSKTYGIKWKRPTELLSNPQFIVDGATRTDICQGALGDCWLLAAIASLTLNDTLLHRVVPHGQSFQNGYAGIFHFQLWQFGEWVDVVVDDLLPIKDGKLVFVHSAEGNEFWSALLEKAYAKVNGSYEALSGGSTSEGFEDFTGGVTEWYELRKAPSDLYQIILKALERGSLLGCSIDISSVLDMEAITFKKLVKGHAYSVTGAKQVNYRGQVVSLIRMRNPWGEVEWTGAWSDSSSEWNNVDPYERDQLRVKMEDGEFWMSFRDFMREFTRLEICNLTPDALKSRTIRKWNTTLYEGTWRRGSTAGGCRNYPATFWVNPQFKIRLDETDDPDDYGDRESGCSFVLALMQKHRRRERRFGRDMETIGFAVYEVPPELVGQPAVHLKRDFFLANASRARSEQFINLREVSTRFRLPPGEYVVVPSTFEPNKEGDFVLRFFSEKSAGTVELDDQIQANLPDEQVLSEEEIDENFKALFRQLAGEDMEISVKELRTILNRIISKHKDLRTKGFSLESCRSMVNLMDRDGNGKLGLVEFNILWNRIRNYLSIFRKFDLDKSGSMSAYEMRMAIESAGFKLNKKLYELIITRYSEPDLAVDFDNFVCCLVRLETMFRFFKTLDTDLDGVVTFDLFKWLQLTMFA

[5] = molecular target: Prothrombin (Homo sapiens) (UniProt P00734); assay: Inhibition of thrombin by the compound was measured as % activity of thrombin remaining after 10-15 min at 10 uM; in short: as §1
[6] = molecular target: T3, Serine protease 1 (Bos taurus) (UniProt P00760); assay: Inhibition of trypsin by the compound was measured as % activity of thrombin remaining after 10-15 min at 10 uM; in short: as §1
T3 sequence (whole entry): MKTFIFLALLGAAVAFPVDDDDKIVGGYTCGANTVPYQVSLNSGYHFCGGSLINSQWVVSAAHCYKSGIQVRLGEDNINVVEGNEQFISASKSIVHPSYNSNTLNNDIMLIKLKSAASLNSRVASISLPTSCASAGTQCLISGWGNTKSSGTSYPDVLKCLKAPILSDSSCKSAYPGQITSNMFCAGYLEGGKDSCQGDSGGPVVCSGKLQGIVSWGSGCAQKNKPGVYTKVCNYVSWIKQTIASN

[7] = molecular target: T4, Neutrophil elastase (Homo sapiens) (UniProt P08246); assay: % activity against elastase remaining after 10-15 min at 10 uM; in short: as §1
T4 sequence (whole entry): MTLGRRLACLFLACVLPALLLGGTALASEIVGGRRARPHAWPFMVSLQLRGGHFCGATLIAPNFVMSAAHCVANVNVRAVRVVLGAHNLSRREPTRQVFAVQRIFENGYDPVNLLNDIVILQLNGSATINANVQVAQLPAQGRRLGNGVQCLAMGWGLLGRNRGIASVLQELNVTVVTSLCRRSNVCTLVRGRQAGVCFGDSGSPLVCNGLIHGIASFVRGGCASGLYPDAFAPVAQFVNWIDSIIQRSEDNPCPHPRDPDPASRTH

[8] = molecular target: Chymotrypsinogen A (Bos taurus) (UniProt P00766); assay: Inhibition of Chymotrypsinogen by the compound was measured as % activity of thrombin remaining after 10-15 min at 10 uM; in short: as §1
[9] = half life towards biological agent (human plasma); format: ADME, organism-based
In short: (§2)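 Human plasma (CPDA) or heparinized animal plasma, with rat plasma diluted 1:1 in 100 mM phosphate pH 7.4, and buffer controls, n = 3. Compound was added to 25 µM final at 37 °C and sampled periodically over 1 h. Samples were quenched in CH3CN, centrifuged, dried, reconstituted and analysed by reverse-phase HPLC. 1-Naphthyl butyrate was the esterase control.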

[10] = molecular target: T1, Human rhinovirus A protease (Human rhinovirus sp.); assay: The EC90 was calculated as the concentration of drug that increased the percentage of formazan production in drug treated, virus infected cells to 50% of that produced by drug free uninfected cells on human rhinovirus-10.; format: functional
[11] = half life towards biological agent (rat plasma); format: ADME, cell-free; in short: as §2
[12] = tested on: peptidase; assay: half life towards biological agent (peptidase); format: ADME
In short: (§3)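 Compound at 25 µM in 100 mM potassium phosphate pH 7.4 was preincubated 5 min at 37 °C. Reaction was started with chymotrypsin (5 units/mL) or porcine intestinal peptidase (0.1 units/mL). Aliquots taken at 0 and 60 min were quenched in CH3CN and centrifuged. Parent was quantified by reverse-phase C8 HPLC with UV at 220 nm. 1-Naphthyl butyrate hydrolysis was the peptidase esterase control.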

[13] = tested on: chymotrypsin; assay: half life towards biological agent (chymotrypsin); format: ADME; in short: as §3
[14] = molecular target: T1, Human rhinovirus A protease (Human rhinovirus sp.); assay: The EC90 was calculated as the concentration of drug that increased the percentage of formazan production in drug treated, virus infected cells to 50% of that produced by drug free uninfected cells on human rhinovirus 1A.; format: functional
[15] = molecular target: T1, Human rhinovirus A protease (Human rhinovirus sp.); assay: The EC90 was calculated as the concentration of drug that increased the percentage of formazan production in drug treated, virus infected cells to 50% of that produced by drug free uninfected cells on human rhinovirus 2.; format: functional
[16] = molecular target: T1, Human rhinovirus A protease (Human rhinovirus sp.); assay: The EC90 was calculated as the concentration of drug that increased the percentage of formazan production in drug treated, virus infected cells to 50% of that produced by drug free uninfected cells on human rhinovirus-14.; format: functional
[17] = half life towards biological agent (dog plasma); format: ADME, organism-based, Canis lupus familiaris; in short: as §2
[18] = half life towards biological agent (dithiothreitol 5 mM); format: ADME; conditions: dithiothreitol solution
[19] = molecular target: T1, Human rhinovirus A protease (Human rhinovirus sp.); assay: The kobs/[I] value for the irreversible inhibitors was obtained by reaction initiated by addition of 50 nM 3CP,containing 1 uM substrate and varying inhibitor concentrations on serotype 2.
[20] = molecular target: T4, Neutrophil elastase (Homo sapiens); assay: % activity against elastase remaining after 10-15 min at 2 uM; in short: as §1
[21] = molecular target: Cathepsin B (Homo sapiens) (UniProt P07858); assay: Inhibition of cathepsin B by the compound was measured as % activity of thrombin remaining after 10-15 min at 2 uM; in short: as §1
[22] = molecular target: Prothrombin (Homo sapiens) (UniProt P00734); assay: Inhibition of thrombin by the compound was measured as % activity of thrombin remaining after 10-15 min at 2 uM; in short: as §1
[23] = Increased percentage of formazan production in drug treated virus infected cells to equal 50% control drug free uninfected cells on serotype 14
[24] = molecular target: T3, Serine protease 1 (Bos taurus); assay: Inhibition of trypsin by the compound was measured as % activity of thrombin remaining after 10-15 min at 2 uM; in short: as §1
[25] = molecular target: T2, Calpain-1 catalytic subunit (Homo sapiens); assay: % activity against calpain 1 remaining after 10-15 min at 2 uM; conditions: Sus scrofa; in short: as §1
[26] = molecular target: Chymotrypsinogen A (Bos taurus) (UniProt P00766); assay: Inhibition of Chymotrypsinogen by the compound was measured as % activity of thrombin remaining after 10-15 min at 2 uM; in short: as §1

## CCOC(=O)/C=C/[C@H](C[C@H]1CCNC1=O)NC(=O)[C@H](Cc1ccccc1)NC(=O)[C@H](CC(C)C)NC(=O)OCc1ccccc1
[1]
  K obs / 1: 18000 M⁻¹ s⁻¹
[2]
  CC50: > 100000 nM

## CCOC(=O)/C=C/[C@H](C[C@@H]1CCNC1=O)NC(=O)[C@H](Cc1ccc(F)cc1)NC(=O)[C@@H](NC(=O)c1cc(C)on1)C(C)(C)C
[3]
  Activity: 81%
[4]
  Activity: 100%
[5]
  Activity: 101%
[6]
  Activity: 95%
[7]
  Activity: 96%
[1]
  K obs / 1: 980000 M⁻¹ s⁻¹
[2]
  CC50: > 100000 nM
[8]
  Activity: 97%

## CCOC(=O)/C=C/[C@H](CCC(=O)NC)NC(=O)[C@H](Cc1ccccc1)NC(=O)[C@H](CC(C)C)NC(=O)OCc1ccccc1
[2]
  CC50: > 100000 nM

## CCOC(=O)/C=C/[C@H](C[C@@H]1CCNC1=O)NC(=O)[C@@H](CC(=O)[C@@H](NC(=O)c1cc(C)on1)C(C)C)Cc1ccc(F)cc1
[9]
  half-life: > 1 h
[10]
  EC90: 100 nM
[3]
  Activity: 98%
[11]
  half-life: < 2 min
[4]
  Activity: 100%
[5]
  Activity: 100%
[12]
  half-life: > 1 h
[6]
  Activity: 100%
[7]
  Activity: 99%
[13]
  half-life: > 1 h
[14]
  EC90: 41 nM
[1]
  K obs / 1: 1.09e+06 M⁻¹ s⁻¹
[15]
  EC90: 30 nM
[2]
  CC50: > 100000 nM
[16]
  EC90: 20 nM
[17]
  half-life: > 1 h
[18]
  half-life: > 0.5 h
[8]
  Activity: 100%

## CCOC(=O)/C=C/[C@H](CCC(N)=O)NC(=O)[C@@H](CC(=O)[C@@H](NC(=O)c1cc(C)on1)C(C)C)Cc1ccc(F)cc1
[14]
  EC90: 630 nM
[15]
  EC90: 280 nM

## CCOC(=O)/C=C/[C@H](C[C@@H]1CCCNC1=O)NC(=O)[C@@H](CC(=O)[C@@H](NC(=O)c1cc(C)on1)C(C)C)Cc1ccc(F)cc1
[1]
  K obs / 1: 500000 M⁻¹ s⁻¹
[2]
  CC50: > 100000 nM

## CCOC(=O)/C=C/[C@H](C[C@@H]1CCNC1=O)NC(=O)[C@H](Cc1ccccc1)NC(=O)[C@H](CC(C)C)NC(=O)OCc1ccccc1
[19]
  K obs / 1: 31000 M⁻¹ s⁻¹
[1]
  K obs / 1: 257000 M⁻¹ s⁻¹
[2]
  CC50: > 100000 nM

## CCOC(=O)/C=C/[C@H](CCC(N)=O)NC(=O)[C@H](Cc1ccccc1)NC(=O)[C@H](CC(C)C)NC(=O)OCc1ccccc1
[20]
  Activity: 92%
[21]
  Activity: 39%
[22]
  Activity: 101%
[23]
  EC50: 540 nM
[24]
  Activity: 98%
[25]
  Activity: 100%
[2]
  CC50: > 320000 nM
[26]
  Activity: 96%

## CCOC(=O)/C=C/[C@H](C[C@@H]1CCNC1=O)NC(=O)[C@H](Cc1ccc(F)cc1)NC(=O)[C@@H](NC(=O)c1cc(C)on1)C(C)C
[10]
  EC90: 140 nM
[3]
  Activity: 96%
[4]
  Activity: 100%
[5]
  Activity: 103%
[6]
  Activity: 100%
[7]
  Activity: 100%
[14]
  EC90: 140 nM
[1]
  K obs / 1: 1.5e+06 M⁻¹ s⁻¹
[15]
  EC90: 50 nM
[2]
  CC50: > 100000 nM
[16]
  EC90: 40 nM
[8]
  Activity: 101%

## CCOC(=O)/C=C/[C@H](CCC(=O)N(C)C)NC(=O)[C@H](Cc1ccccc1)NC(=O)[C@H](CC(C)C)NC(=O)OCc1ccccc1
[2]
  CC50: > 100000 nM

## CCOC(=O)/C=C/[C@H](C[C@@H]1CCNC1=O)NC(=O)[C@H](Cc1ccccc1)NC(=O)[C@@H](NC(=O)OCc1ccccc1)C(C)C
[1]
  K obs / 1: 500000 M⁻¹ s⁻¹
[2]
  CC50: > 100000 nM

## CCOC(=O)/C=C/[C@H](C[C@@H]1CCCNC1=O)NC(=O)[C@H](Cc1ccccc1)NC(=O)[C@H](CC(C)C)NC(=O)OCc1ccccc1
[1]
  K obs / 1: 239000 M⁻¹ s⁻¹
[2]
  CC50: > 100000 nM

## CCOC(=O)/C=C/[C@H](C[C@@H]1CCCNC1=O)NC(=O)[C@H](Cc1ccc(F)cc1)NC(=O)[C@@H](NC(=O)c1cc(C)on1)C(C)C
[1]
  K obs / 1: 900000 M⁻¹ s⁻¹
[2]
  CC50: > 100000 nM

## CCOC(=O)/C=C/[C@H](CN1CCNC1=O)NC(=O)[C@H](Cc1ccccc1)NC(=O)[C@H](CC(C)C)NC(=O)OCc1ccccc1
[1]
  K obs / 1: 10900 M⁻¹ s⁻¹
[2]
  CC50: > 100000 nM
